Assay [1] concerns HepG2. Put plainly: Induction of cell cycle arrest in human HepG2 cells assessed as accumulation at S phase at 0.5 uM incubated for 24 hrs by PI staining based flow cytometric analysis (reference value: 35.46%). Type of assay: functional. On the technique in general: In flow cytometry, cells or beads pass a laser one at a time.
Assay [2] has as its system HepG2. In words: Induction of apoptosis in human HepG2 cells assessed as upregulation of cleaved caspase 3 protein expression level incubated for 24 hrs by Western blot analysis. In kind it is functional, cell-based. The essentials:
(§1)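 Cells were treated 24 h in DMEM with 0, 0.25, 0.5, 1.0 or 1.25 µM compound. Adherent and floating cells were lysed in RIPA on ice and protein measured by BCA. Equal protein was run on 7.5–12.5% SDS-PAGE and transferred to PVDF. Membranes were blocked in 5% milk/PBST, incubated with primary antibody overnight at 4 °C, and detected by ECL.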
Background: Immunoblotting shows a protein as a band on a membrane.

Assay [3] has as its system PLC-PRF-5. Put plainly: Induction of apoptosis in human PLC/PRF/5 cells assessed as early apoptotic cells at 0.5 uM incubated for 24 hrs by annexin V staining based cell counting method (reference value: 5.65%). Type of assay: functional.
Assay [4] concerns PLC-PRF-5. In words: Induction of apoptosis in human PLC/PRF/5 cells assessed as necrotic cells at 1 uM incubated for 24 hrs by annexin V staining based cell counting method (reference value: 0.59%). Type of assay: functional.
Assay [5] deals with HepG2. Put plainly: Induction of cell cycle arrest in human HepG2 cells assessed as accumulation at S phase at 0.25 uM incubated for 24 hrs by PI staining based flow cytometric analysis (reference value: 35.46%). Type of assay: functional.
For assay [6], the system named is PLC-PRF-5. In words: Induction of cell cycle arrest in human PLC/PRF/5 cells assessed as accumulation at S phase at 1 uM incubated for 24 hrs by PI staining based flow cytometric analysis (reference value: 42.03%). Type of assay: functional.
For assay [7], the system named is HepG2. In words: Induction of ROS generation in human HepG2 cells by DCFH-DA staining-based flow cytometric analysis. In kind it is functional, cell-based. An outline of the steps: (§2)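 Cells were treated with 0, 0.25, 0.5 or 1 µM compound, stained with 10 µM DCFH-DA for 20 min at 37 °C, washed three times, resuspended in PBS and read by flow cytometry. Data are mean ± SD of three independent experiments.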

For assay [8], the system named is HepG2. Put plainly: Induction of apoptosis in human HepG2 cells assessed as down regulation of Bcl2 protein expression level incubated for 24 hrs by Western blot analysis. Type of assay: functional, cell-based. The essentials:
as §1

In assay [9] the test system is PLC-PRF-5. Put plainly: Induction of apoptosis in human PLC/PRF/5 cells assessed as late apoptotic cells at 1 uM incubated for 24 hrs by annexin V staining based cell counting method (reference value: 4.81%). In kind it is functional.
The subject of assay [10] is HepG2. Put plainly: Induction of apoptosis in human HepG2 cells assessed as early apoptotic cells at 0.5 uM incubated for 24 hrs by annexin V staining based cell counting method (reference value: 3.60%). In kind it is functional.
Assay [11] in a line: Selectivity index, ratio of IC50 for human LO2 cells to IC50 for human PLC/PRF/5 cells. An outline of the steps: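 L-O2 and PLC/PRF/5 cells were grown in DMEM with 10% FBS at 37 °C and 5% CO₂. For CCK-8 proliferation, 10,000 cells per well were pre-incubated 24 h, then exposed to compound in DMSO for 72 h. CCK-8 was added for 4 h and A450 read. IC50 came from dose–response curves; SI is IC50(L-O2)/IC50(PLC/PRF/5).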

Assay [12] deals with HepG2. Put plainly: Inhibition of colony formation in human HepG2 cells at 0.1 to 1 uM incubated for 10 days by crystal violet staining based microscopic method. Type of assay: functional, cell-based. The essentials:
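Five hundred cells plated per 30 mm dish and left 12 h. Medium with compound was added (0, 0.1, 0.5, 1 µM) or DMSO as negative control, and cells grew 10 days. Colonies were fixed in methanol 15 min, stained with 0.1% crystal violet 15 min, photographed and counted. Colony size was checked by microscope. Relative colony number is mean ± SD of ≥3 independent experiments.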

Assay [13] concerns PLC-PRF-5. In words: Induction of cell cycle arrest in human PLC/PRF/5 cells assessed as accumulation at G1 phase at 0.25 uM incubated for 24 hrs by PI staining based flow cytometric analysis (reference value: 34.78%). Type of assay: functional.
The subject of assay [14] is PLC-PRF-5. In words: Inhibition of colony formation in human PLC/PRF/5 cells assessed as decrease in colony size at 0.1 to 1 uM incubated for 10 days by crystal violet staining based microscopic method.
Assay [15] deals with HepG2. Put plainly: Induction of apoptosis in human HepG2 cells assessed as live cells at 0.25 uM incubated for 24 hrs by annexin V staining based cell counting method (reference value: 87.35%). In kind it is functional.
The test system of assay [16] is HepG2. In words: Induction of apoptosis in human HepG2 cells assessed as increase in cytochrome c protein expression level at 0.25 to 1.25 uM incubated for 24 hrs by Western blot analysis. Type of assay: functional, cell-based. An outline of the steps: as §1
Assay [17] deals with PLC-PRF-5. Put plainly: Induction of ROS generation in human PLC/PRF/5 cells at 1 uM by DCFH-DA staining-based flow cytometric analysis relative to control. Type of assay: functional. An outline of the steps:
as §2

In assay [18] the test system is HepG2. Put plainly: Induction of cell cycle arrest in human HepG2 cells assessed as accumulation at G1 phase at 0.5 uM incubated for 24 hrs by PI staining based flow cytometric analysis (reference value: 37.06%). In kind it is functional.
In assay [19] the test system is HepG2. Put plainly: Induction of apoptosis in human HepG2 cells assessed as necrotic cells at 0.5 uM incubated for 24 hrs by annexin V staining based cell counting method (reference value: 3.40%). In kind it is functional.
The subject of assay [20] is HepG2. Put plainly: Induction of ROS generation in human HepG2 cells at 1 uM by DCFH-DA staining-based flow cytometric analysis relative to control. In kind it is functional. An outline of the steps:
as §2

In assay [21] the test system is HepG2. Put plainly: Induction of cell cycle arrest in human HepG2 cells assessed as accumulation at G2 phase at 0.5 uM incubated for 24 hrs by PI staining based flow cytometric analysis (reference value: 25.55%). In kind it is functional.
Assay [22] has as its system PLC-PRF-5. Put plainly: Induction of apoptosis in human PLC/PRF/5 cells assessed as live cells at 1 uM incubated for 24 hrs by annexin V staining based cell counting method (reference value: 88.95%). In kind it is functional.
The subject of assay [23] is HepG2. In words: Induction of apoptosis in human HepG2 cells assessed as late apoptotic cells at 1 uM incubated for 24 hrs by annexin V staining based cell counting method (reference value: 5.65%). Type of assay: functional.

SMILES strings stand for the structures. The source made the active and inactive calls. The rule behind the calls is not given here.

Here are results for one compound from ChEMBL document CHEMBL4364265, “Oridonin derivatives as potential anticancer drug candidates triggering apoptosis through mitochondrial pathway in the liver cancer cells” (Eur J Med Chem, 2019).

Regarding `C=C1C(=O)[C@]23[C@H](OC(=O)/C=C/c4ccc(OC)cc4)[C@H]1CC[C@H]2[C@@]12CO[C@]3(O)[C@@H](O)[C@@H]1C(C)(C)CC[C@@H]2O`, the Activity in the assay with HepG2 [1] was 34.53%; with HepG2 [2], “Dose-dependent effect”; in the assay with PLC-PRF-5 [3], 16.04%; in the assay on PLC-PRF-5 [4], 0.45%; in the assay on HepG2 [5] it was 33.94%; in the assay with PLC-PRF-5 [6] it was 43.13%. Further, the Activity result is “Dose-dependent effect” in the assay on HepG2 [7]; “Dose-dependent effect” in the assay on HepG2 [8]; 36.66% in the assay with PLC-PRF-5 [9]; 8.95% in the assay on HepG2 [10]; 37.17% with PLC-PRF-5 [13]; 81.95% in the assay with HepG2 [15]. For the same compound, the Activity in the assay with HepG2 [18] turned out to be 39.07%; in the assay on HepG2 [19], 5.75%; in the assay on HepG2 [21], 23.84%; in the assay on PLC-PRF-5 [22], 33.5%; in the assay on HepG2 [23] it was 20.7%. Further, the “Ratio IC50” value in assay [11] was determined as 1.8. The inhibition result in the assay with HepG2 [12] and in the assay on PLC-PRF-5 [14] was “Active” each time. In addition, in the assay with HepG2 [16], the outcome was Active. For the same compound, the “fold change (FC)” value with PLC-PRF-5 [17] and with HepG2 [20] was 3 throughout.
